Experiment [1] addresses T1, Cannabinoid receptor 2 (Homo sapiens, UniProt P34972). As to the kind of experiment: Inhibition of [35S]GTP-gamma-S binding to human CB2 receptor expressed in CHO cells. The experiment is classed as functional, cell-based. (In general: GTPγS resists hydrolysis and so accumulates on activated G proteins.)
Experiment [2] concerns the target Cannabinoid receptor 1 (Rattus norvegicus) (UniProt P20272). As to the kind of experiment: […] activity at HU210-induced CB1 receptor in rat cerebellar membrane at 10 uM. The experiment is classed as functional, cell membranes. To be noted: Cerebellum. A digest of the protocol:
(§1)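 [³⁵S]GTPγS binding in rat cerebellar membranes, measuring block of the CB1 response to 10 nM HU-210 by ligand at 1 µM and 10 µM. Ligand alone was also tested at 10 µM for agonism. Values are means of at least three independent experiments run in duplicate, with SEM as the variability.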

Experiment [3] has the same target. As to the kind of experiment: […] activity at HU210-induced CB1 receptor in rat cerebellar membrane at 1 uM. The experiment is classed as functional, cell membranes. As to conditions: Cerebellum. In outline:
as §1

For experiment [4], the target named is T1, Cannabinoid receptor 2. As to the kind of experiment: Inhibition of [35S]GTP-gamma-S binding to human CB2 receptor expressed in CHO cells relative to SR-144528. It is filed as functional, cell-based. A digest of the protocol:
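Membranes from CHO cells stably expressing hCB2 (Bmax 20.4 pmol/mg; cultured with 100 µg/mL G-418). Each incubation held 5 µg protein in 55 mM Tris-HCl pH 7.4 with 1.1 mM EDTA, 100 mM NaCl, 5 mM MgCl₂, 0.5% BSA, 11 µM GDP and about 150 pM [³⁵S]GTPγS. Ligands were added in 1% ethanol or 0.5% DMSO (final). Inhibition of basal binding was expressed against 1 µM SR144528 (Imax). At least three experiments were run in duplicate, reported as mean and SEM.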

Chain of Cannabinoid receptor 1 (Rattus norvegicus) (P20272 whole entry): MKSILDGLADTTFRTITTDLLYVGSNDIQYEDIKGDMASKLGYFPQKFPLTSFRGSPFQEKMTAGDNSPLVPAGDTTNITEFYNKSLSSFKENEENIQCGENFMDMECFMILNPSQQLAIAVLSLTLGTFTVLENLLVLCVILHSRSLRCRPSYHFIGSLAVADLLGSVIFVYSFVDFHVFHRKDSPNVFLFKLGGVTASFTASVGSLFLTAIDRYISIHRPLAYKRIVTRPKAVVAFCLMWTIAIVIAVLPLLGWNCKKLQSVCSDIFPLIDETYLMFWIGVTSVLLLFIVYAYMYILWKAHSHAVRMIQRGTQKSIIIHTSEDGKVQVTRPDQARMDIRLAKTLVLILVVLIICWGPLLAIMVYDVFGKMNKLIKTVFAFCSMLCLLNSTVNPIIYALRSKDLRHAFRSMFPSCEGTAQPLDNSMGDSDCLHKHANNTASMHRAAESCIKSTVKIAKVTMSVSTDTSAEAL
T1 sequence (P34972 whole entry): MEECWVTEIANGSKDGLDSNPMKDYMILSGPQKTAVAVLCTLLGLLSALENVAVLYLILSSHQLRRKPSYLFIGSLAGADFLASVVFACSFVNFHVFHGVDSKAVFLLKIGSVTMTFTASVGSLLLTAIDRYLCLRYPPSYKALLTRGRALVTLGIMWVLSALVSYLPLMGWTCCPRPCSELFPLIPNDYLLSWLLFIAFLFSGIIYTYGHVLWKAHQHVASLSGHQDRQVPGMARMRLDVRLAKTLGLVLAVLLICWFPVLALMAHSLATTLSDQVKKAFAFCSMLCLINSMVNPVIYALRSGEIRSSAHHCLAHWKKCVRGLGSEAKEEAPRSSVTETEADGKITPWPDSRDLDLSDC

In turn, `CCCCCOc1c(OC)ccc2cc(C(=O)NCc3ccc(O)c(O)c3)c(=O)[nH]c12` had an IC50 on Cannabinoid receptor 2 [1] of 3980 nM.
Compound `CCCCCOc1c(OC)ccc2cc(C(=O)NCc3ccccc3)c(O)nc12` showed a 50% inhibitory concentration (IC50) on Cannabinoid receptor 2 [1] of 63.1 nM. Further, the Activity was 79% in experiment [2] and 94% in experiment [3]. Besides, on Cannabinoid receptor 2 [4], the Imax was 75%.
Consider `CCCCCOc1c(OC)ccc2cc(C(=O)NCCc3ccc(N)cc3)c(O)nc12`, for which the Activity in experiment [2] is 74%; in experiment [3], 91%. Moreover, at Cannabinoid receptor 2 [4], the Imax was found to be 97%.
On to `CCCCCOc1c(OC)ccc2cc(C(=O)Nc3ccccc3N)c(=O)[nH]c12`, for which, on Cannabinoid receptor 2 [1], the IC50 was 12.6 nM.
For the compound `CCCCCOc1c(OC)ccc2cc(C(=O)NCc3ccc(O)c(O)c3)c(O)nc12`, the Activity in experiment [2] was found to be 85%; in experiment [3], 93%. Further, the Imax at Cannabinoid receptor 2 [4] turned out to be 124%.
As for `CCCCCOc1c(OC)ccc2cc(C(=O)NCCc3ccc(O)cc3)c(=O)[nH]c12`, the IC50 on Cannabinoid receptor 2 [1] was 10 nM.
With `CCCCCOc1c(OC)ccc2cc(C(=O)NCCc3ccccc3)c(=O)[nH]c12`, at Cannabinoid receptor 2 [1], the 50% inhibitory concentration (IC50) was 0.631 nM. Moreover, the values for the Activity in experiment [2] and in experiment [3] were 61% and 87%, respectively. The compound also gave an Imax on Cannabinoid receptor 2 [4] of 76%.
On to `Cc1ccc(Cn2nc(C(=O)NC3C4(C)CCC(C4)C3(C)C)cc2-c2ccc(Cl)c(C)c2)cc1` (centres undefined), for which the Activity was determined as 53% in experiment [2] and 77% in experiment [3]. Also, the Imax at Cannabinoid receptor 2 [4] came to 100%.
At Cannabinoid receptor 2 [1], `CCCCCOc1c(OC)ccc2cc(NC(=O)Cc3ccc4c(c3)OCO4)c(=O)[nH]c12` showed a 50% inhibitory concentration (IC50) of 20 nM.
`CCCCCOc1c(OC)ccc2cc(C(=O)NCc3ccc4c(c3)OCO4)c(=O)[nH]c12`: the Activity in experiment [2] was determined as 78%; in experiment [3], 94%. Moreover, the Imax on Cannabinoid receptor 2 [4] is 80%.
`CCCCCOc1c(OC)ccc2cc(C(=O)NCCc3ccc(Cl)cc3)c(=O)[nH]c12`: at Cannabinoid receptor 2 [1], the IC50 was 5.01 nM. Moreover, the Activity in experiment [2] came out at 64%; in experiment [3], 95%. The compound further gave an Imax at Cannabinoid receptor 2 [4] of 104%.
The matching figures for `CCCCCOc1c(OC)ccc2cc(C(=O)NCCCc3ccccc3)c(=O)[nH]c12`: 0.794 nM, 59%, 98% and 82%.
In turn, `CCCCCOc1c(OC)ccc2cc(C(=O)NCCc3ccc(N)cc3)c(=O)[nH]c12` showed a concentration for half-maximal inhibition (IC50) at Cannabinoid receptor 2 [1] of 3.16 nM.
Consider `CCCCCOc1c(OC)ccc2cc(C(=O)NCCc3ccc([N+](=O)[O-])cc3)c(O)nc12`, for which the figures for the Activity in experiment [2] and in experiment [3] were 65% and 87%, respectively. This compound also showed an Imax on Cannabinoid receptor 2 [4] of 61%.
Turning to `CCCCCOc1c(OC)ccc2cc(C(=O)NCCc3c[nH]c4ccccc34)c(O)nc12`, the IC50 on Cannabinoid receptor 2 [1] is 25.1 nM. For the same compound, the Activity in experiment [2] came to 72%; in experiment [3], 94%. Further, the Imax on Cannabinoid receptor 2 [4] worked out at 79%.
With `CCCCCOc1c(OC)ccc2cc(NC(=O)Cc3ccc4c(c3)OCO4)c(O)nc12`, the Activity in experiment [2] came to 75%; in experiment [3], 93%. Further, the Imax on Cannabinoid receptor 2 [4] turned out to be 60%.
Turning to `CCCCCOc1c(OC)ccc2cc(C(=O)NCCc3ccc([N+](=O)[O-])cc3)c(=O)[nH]c12`, the IC50 at Cannabinoid receptor 2 [1] was 100 nM.
As to `CCCCCOc1c(OC)ccc2cc(C(=O)NCCc3ccc(O)c(O)c3)c(O)nc12`, the half-maximal inhibitory concentration (IC50) on Cannabinoid receptor 2 [1] is 398 nM. The Activity in experiment [2] came out at 63%; in experiment [3] it was 93%. This compound also registered an Imax at Cannabinoid receptor 2 [4] of 93%.
Consider `CCCCCOc1c(OC)ccc2cc(C(=O)Nc3ccccc3N)c(O)nc12`, for which the values for the Activity in experiment [2] and in experiment [3] were 82% and 87%, respectively. The compound further showed an Imax on Cannabinoid receptor 2 [4] of 82%.
On to `CCCCCOc1c(OC)ccc2cc(C(=O)NCCc3ccc(O)cc3)c(O)nc12`, for which the Activity in experiment [2] came to 68%; in experiment [3], 92%. On Cannabinoid receptor 2 [4], this compound displayed an Imax of 90%.

The term IC50 denotes the concentration needed to halve the response being measured. Low values mean inhibition by little substance, high ones a need for much substance.

The values above are taken from ChEMBL document CHEMBL1139010, “Synthesis and SAR studies of 2-oxoquinoline derivatives as CB2 receptor inverse agonists” (J Med Chem, 2006).
